Reference: ChEMBL document CHEMBL4689842, “EUbOPEN Chemogenomics Library wave 1” (2021)
Where “and” joins values, the source holds several entries; their conditions need not be identical. Identical values can stand only once.

System: HEK-293T
Experiment: Multiplex assay against HEK293T;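 on Population Tubulin-Different-Phenotype (%): share of the cells with healthy nuclei that show this phenotype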
Format: toxicity, cell-based
Conditions: human
Procedure, shortened: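 Cells stained live at seeding with Hoechst33342, BioTracker Green Microtubule Cytoskeleton Dye, MitoTracker Red and Annexin V Alexa Fluor 680 were imaged on a CQ1 microscope at 37°C and 5% CO2 after compound addition. Their classification by CellPathfinder machine-learning gating ran from Hoechst high-intensity objects versus normal cells, to healthy, pyknosed or fragmented nuclei among normal cells, to mitotic or apoptotic among pyknosed cells. Tubulin, mitochondrial-mass and membrane-permeability phenotypes are per cents of healthy-nucleus cells.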

[1] = 12 h, 1 µM, compound concentration 1 uM, replicate 1
[2] = 12 h, 1 µM, compound concentration 1 uM, replicate 2
[3] = 12 h, 10 µM, compound concentration 10 uM, replicate 1
[4] = 12 h, 10 µM, compound concentration 10 uM, replicate 2
[5] = 24 h, 1 µM, compound concentration 1 uM, replicate 1
[6] = 24 h, 1 µM, compound concentration 1 uM, replicate 2
[7] = 24 h, 10 µM, compound concentration 10 uM, replicate 1
[8] = 24 h, 10 µM, compound concentration 10 uM, replicate 2
[9] = 48 h, 1 µM, compound concentration 1 uM, replicate 1
[10] = 48 h, 1 µM, compound concentration 1 uM, replicate 2
[11] = 48 h, 10 µM, compound concentration 10 uM, replicate 1
[12] = 48 h, 10 µM, compound concentration 10 uM, replicate 2

Oc1cccc(-c2nc(N3CCOCC3)c3oc4ncccc4c3n2)c1 [PI-103]
Population Apoptotic (%) [1]: 58%
Population Fragmented Nuclei (%) [1]: 6%
Population Healthy Nuclei (%) [1]: 16%
Population Hoechst High Intensity Objects (%) [1]: 21%
Population Membrane Permeable-Phenotype (%) [1]: 2%
Population Mitochondria Different-Phenotype (%) [1]: 85%
Population Mitotic Cells (%) [1]: 41%
Population Normal (%) [1]: 78%
Population Pyknosed Nuclei (%) [1]: 77%
Population Tubulin-Different-Phenotype (%) [1]: 82%
Total Cell Count [1]: 269
Population Apoptotic (%) [2]: 51%
Population Fragmented Nuclei (%) [2]: 10%
Population Healthy Nuclei (%) [2]: 13%
Population Hoechst High Intensity Objects (%) [2]: 14%
Population Membrane Permeable-Phenotype (%) [2]: 10%
Population Mitochondria Different-Phenotype (%) [2]: 68%
Population Mitotic Cells (%) [2]: 48%
Population Normal (%) [2]: 85%
Population Pyknosed Nuclei (%) [2]: 76%
Population Tubulin-Different-Phenotype (%) [2]: 63%
Total Cell Count [2]: 161
Population Apoptotic (%) [3]: 72%
Population Fragmented Nuclei (%) [3]: 14%
Population Healthy Nuclei (%) [3]: 8%
Population Hoechst High Intensity Objects (%) [3]: 18%
Population Membrane Permeable-Phenotype (%) [3]: 11%
Population Mitochondria Different-Phenotype (%) [3]: 94%
Population Mitotic Cells (%) [3]: 27%
Population Normal (%) [3]: 81%
Population Pyknosed Nuclei (%) [3]: 77%
Population Tubulin-Different-Phenotype (%) [3]: 94%
Total Cell Count [3]: 269
Population Apoptotic (%) [4]: 64%
Population Fragmented Nuclei (%) [4]: 7%
Population Healthy Nuclei (%) [4]: 6%
Population Hoechst High Intensity Objects (%) [4]: 6%
Population Membrane Permeable-Phenotype (%) [4]: 27%
Population Mitochondria Different-Phenotype (%) [4]: 54%
Population Mitotic Cells (%) [4]: 35%
Population Normal (%) [4]: 93%
Population Pyknosed Nuclei (%) [4]: 85%
Population Tubulin-Different-Phenotype (%) [4]: 72%
Total Cell Count [4]: 172
Population Apoptotic (%) [5]: 47%
Population Fragmented Nuclei (%) [5]: 13%
Population Healthy Nuclei (%) [5]: 10%
Population Hoechst High Intensity Objects (%) [5]: 22%
Population Mitochondria Different-Phenotype (%) [5]: 78%
Population Mitotic Cells (%) [5]: 52%
Population Normal (%) [5]: 77%
Population Pyknosed Nuclei (%) [5]: 76%
Population Tubulin-Different-Phenotype (%) [5]: 86%
Total Cell Count [5]: 293
Population Apoptotic (%) [6]: 53%
Population Fragmented Nuclei (%) [6]: 9%
Population Healthy Nuclei (%) [6]: 26%
Population Hoechst High Intensity Objects (%) [6]: 15%
Population Membrane Permeable-Phenotype (%) [6]: 13%
Population Mitochondria Different-Phenotype (%) [6]: 59%
Population Mitotic Cells (%) [6]: 46%
Population Normal (%) [6]: 84%
Population Pyknosed Nuclei (%) [6]: 64%
Population Tubulin-Different-Phenotype (%) [6]: 64%
Total Cell Count [6]: 168
Population Apoptotic (%) [7]: 63%
Population Fragmented Nuclei (%) [7]: 18%
Population Healthy Nuclei (%) [7]: 8%
Population Hoechst High Intensity Objects (%) [7]: 17%
Population Membrane Permeable-Phenotype (%) [7]: 10%
Population Mitochondria Different-Phenotype (%) [7]: 100%
Population Mitotic Cells (%) [7]: 36%
Population Normal (%) [7]: 82%
Population Pyknosed Nuclei (%) [7]: 73%
Population Tubulin-Different-Phenotype (%) [7]: 90%
Total Cell Count [7]: 291
Population Apoptotic (%) [8]: 65%
Population Fragmented Nuclei (%) [8]: 11%
Population Healthy Nuclei (%) [8]: 11%
Population Hoechst High Intensity Objects (%) [8]: 16%
Population Membrane Permeable-Phenotype (%) [8]: 23%
Population Mitochondria Different-Phenotype (%) [8]: 70%
Population Mitotic Cells (%) [8]: 34%
Population Normal (%) [8]: 83%
Population Pyknosed Nuclei (%) [8]: 76%
Population Tubulin-Different-Phenotype (%) [8]: 88%
Total Cell Count [8]: 175
Population Apoptotic (%) [9]: 56%
Population Fragmented Nuclei (%) [9]: 23%
Population Healthy Nuclei (%) [9]: 4%
Population Hoechst High Intensity Objects (%) [9]: 22%
Population Membrane Permeable-Phenotype (%) [9]: 9%
Population Mitochondria Different-Phenotype (%) [9]: 72%
Population Mitotic Cells (%) [9]: 43%
Population Normal (%) [9]: 77%
Population Pyknosed Nuclei (%) [9]: 71%
Population Tubulin-Different-Phenotype (%) [9]: 63%
Total Cell Count [9]: 297
Population Apoptotic (%) [10]: 50%
Population Fragmented Nuclei (%) [10]: 12%
Population Healthy Nuclei (%) [10]: 55%
Population Hoechst High Intensity Objects (%) [10]: 14%
Population Membrane Permeable-Phenotype (%) [10]: 7%
Population Mitochondria Different-Phenotype (%) [10]: 63%
Population Mitotic Cells (%) [10]: 50%
Population Normal (%) [10]: 85%
Population Pyknosed Nuclei (%) [10]: 31%
Population Tubulin-Different-Phenotype (%) [10]: 88%
Total Cell Count [10]: 185
Population Apoptotic (%) [11]: 55%
Population Fragmented Nuclei (%) [11]: 29%
Population Healthy Nuclei (%) [11]: 7%
Population Hoechst High Intensity Objects (%) [11]: 17%
Population Membrane Permeable-Phenotype (%) [11]: 0%
Population Mitochondria Different-Phenotype (%) [11]: 94%
Population Mitotic Cells (%) [11]: 44%
Population Normal (%) [11]: 82%
Population Pyknosed Nuclei (%) [11]: 63%
Population Tubulin-Different-Phenotype (%) [11]: 84%
Total Cell Count [11]: 307
Population Apoptotic (%) [12]: 78%
Population Fragmented Nuclei (%) [12]: 10%
Population Healthy Nuclei (%) [12]: 18%
Population Hoechst High Intensity Objects (%) [12]: 22%
Population Membrane Permeable-Phenotype (%) [12]: 8%
Population Mitochondria Different-Phenotype (%) [12]: 80%
Population Mitotic Cells (%) [12]: 21%
Population Normal (%) [12]: 77%
Population Pyknosed Nuclei (%) [12]: 71%
Population Tubulin-Different-Phenotype (%) [12]: 88%
Total Cell Count [12]: 177

Cc1c(Nc2ccc(S(=O)(=O)N3CCN(C)CC3)cc2F)nc2ccc(-c3cnn(C4CC4)c3)cn2c1=O
Population Apoptotic (%) [1]: 19%
Population Fragmented Nuclei (%) [1]: 13%
Population Healthy Nuclei (%) [1]: 67%
Population Hoechst High Intensity Objects (%) [1]: 9%
Population Membrane Permeable-Phenotype (%) [1]: 4%
Population Mitochondria Different-Phenotype (%) [1]: 6%
Population Mitotic Cells (%) [1]: 80%
Population Normal (%) [1]: 90%
Population Pyknosed Nuclei (%) [1]: 18%
Population Tubulin-Different-Phenotype (%) [1]: 6%
Total Cell Count [1]: 755
Population Apoptotic (%) [2]: 10%
Population Fragmented Nuclei (%) [2]: 7%
Population Healthy Nuclei (%) [2]: 87%
Population Hoechst High Intensity Objects (%) [2]: 2%
Population Membrane Permeable-Phenotype (%) [2]: 2%
Population Mitochondria Different-Phenotype (%) [2]: 9%
Population Mitotic Cells (%) [2]: 89%
Population Normal (%) [2]: 97%
Population Pyknosed Nuclei (%) [2]: 4%
Population Tubulin-Different-Phenotype (%) [2]: 10%
Total Cell Count [2]: 1860
Population Apoptotic (%) [3]: 43% and 17%
Population Fragmented Nuclei (%) [3]: 44% and 17%
Population Healthy Nuclei (%) [3]: 37% and 61%
Population Hoechst High Intensity Objects (%) [3]: 45% and 18%
Population Membrane Permeable-Phenotype (%) [3]: 2% and 7%
Population Mitotic Cells (%) [3]: 56% and 82%
Population Normal (%) [3]: 54% and 81%
Population Pyknosed Nuclei (%) [3]: 18% and 20%
Population Tubulin-Different-Phenotype (%) [3]: 40% and 15%
Total Cell Count [3]: 1012 and 786
Population Apoptotic (%) [4]: 16% and 6%
Population Fragmented Nuclei (%) [4]: 14% and 9%
Population Healthy Nuclei (%) [4]: 32% and 84%
Population Hoechst High Intensity Objects (%) [4]: 22% and 9%
Population Membrane Permeable-Phenotype (%) [4]: 4% and 8%
Population Mitotic Cells (%) [4]: 83% and 93%
Population Normal (%) [4]: 77% and 90%
Population Tubulin-Different-Phenotype (%) [4]: 64% and 33%
Population Apoptotic (%) [5]: 15%
Population Fragmented Nuclei (%) [5]: 11%
Population Healthy Nuclei (%) [5]: 77%
Population Hoechst High Intensity Objects (%) [5]: 5%
Population Membrane Permeable-Phenotype (%) [5]: 8%
Population Mitochondria Different-Phenotype (%) [5]: 4%
Population Mitotic Cells (%) [5]: 84%
Population Normal (%) [5]: 94%
Population Pyknosed Nuclei (%) [5]: 10%
Population Tubulin-Different-Phenotype (%) [5]: 10%
Total Cell Count [5]: 923
Population Apoptotic (%) [6]: 1%
Population Fragmented Nuclei (%) [6]: 23%
Population Healthy Nuclei (%) [6]: 74%
Population Hoechst High Intensity Objects (%) [6]: 2%
Population Membrane Permeable-Phenotype (%) [6]: 7%
Population Mitochondria Different-Phenotype (%) [6]: 2%
Population Mitotic Cells (%) [6]: 98%
Population Normal (%) [6]: 97%
Population Pyknosed Nuclei (%) [6]: 1%
Population Tubulin-Different-Phenotype (%) [6]: 14%
Total Cell Count [6]: 3127
Population Apoptotic (%) [7]: 41%
Population Healthy Nuclei (%) [7]: 39% and 75%
Population Membrane Permeable-Phenotype (%) [7]: 8%
Population Mitotic Cells (%) [7]: 58% and 76%
Population Normal (%) [7]: 56% and 86%
Population Pyknosed Nuclei (%) [7]: 16% and 12%
Population Tubulin-Different-Phenotype (%) [7]: 51% and 32%
Total Cell Count [7]: 1052 and 818
Population Fragmented Nuclei (%) [8]: 11% and 14%
Population Healthy Nuclei (%) [8]: 42% and 80%
Population Mitotic Cells (%) [8]: 77% and 93%
Population Normal (%) [8]: 75% and 92%
Population Tubulin-Different-Phenotype (%) [8]: 64% and 49%
Population Apoptotic (%) [11]: 44%
Population Fragmented Nuclei (%) [11]: 37%
Population Healthy Nuclei (%) [11]: 47%
Population Hoechst High Intensity Objects (%) [11]: 40%
Population Membrane Permeable-Phenotype (%) [11]: 5%
Population Mitochondria Different-Phenotype (%) [11]: 35%
Population Mitotic Cells (%) [11]: 55%
Population Normal (%) [11]: 59%
Population Pyknosed Nuclei (%) [11]: 14%
Population Tubulin-Different-Phenotype (%) [11]: 58%
Total Cell Count [11]: 1023
Population Apoptotic (%) [12]: 26%
Population Fragmented Nuclei (%) [12]: 12%
Population Healthy Nuclei (%) [12]: 61%
Population Hoechst High Intensity Objects (%) [12]: 19%
Population Membrane Permeable-Phenotype (%) [12]: 12%
Population Mitotic Cells (%) [12]: 73%
Population Normal (%) [12]: 80%
Population Pyknosed Nuclei (%) [12]: 25%
Population Tubulin-Different-Phenotype (%) [12]: 69%
Total Cell Count [12]: 372
